Assay [1] is described as follows: Inhibition of human liver cathepsin L using Z-Phe-Arg-AMC as substrate by kinetic fluorescence assay.
The target in assay [2] is T1, Calpain-1 catalytic subunit (Homo sapiens, UniProt P07384).
T1 sequence (P07384 whole entry): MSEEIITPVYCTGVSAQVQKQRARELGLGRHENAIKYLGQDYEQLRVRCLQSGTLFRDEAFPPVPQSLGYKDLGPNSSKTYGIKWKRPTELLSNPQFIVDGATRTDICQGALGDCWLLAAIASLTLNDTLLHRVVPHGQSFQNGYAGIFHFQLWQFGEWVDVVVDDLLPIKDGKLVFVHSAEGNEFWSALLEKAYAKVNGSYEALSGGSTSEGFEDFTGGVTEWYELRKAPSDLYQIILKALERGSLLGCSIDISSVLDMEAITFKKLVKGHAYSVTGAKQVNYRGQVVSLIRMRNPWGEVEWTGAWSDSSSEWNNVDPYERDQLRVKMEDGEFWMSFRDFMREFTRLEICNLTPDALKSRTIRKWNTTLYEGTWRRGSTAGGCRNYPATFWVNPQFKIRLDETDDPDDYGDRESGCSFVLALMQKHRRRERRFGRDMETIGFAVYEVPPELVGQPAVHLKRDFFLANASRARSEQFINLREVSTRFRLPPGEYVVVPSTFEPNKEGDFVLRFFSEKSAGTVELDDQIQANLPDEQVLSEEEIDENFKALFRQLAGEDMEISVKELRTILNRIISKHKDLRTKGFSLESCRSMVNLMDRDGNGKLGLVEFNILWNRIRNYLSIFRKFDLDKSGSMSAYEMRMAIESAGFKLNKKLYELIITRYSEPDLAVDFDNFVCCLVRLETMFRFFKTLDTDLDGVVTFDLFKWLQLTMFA
Description: Inhibition of human erythrocytes calpain-1 using Suc-Leu-Tyr-AMC as substrate by kinetic fluorescence assay. The conditions noted are these: read-out: Ki.

Assay [3] addresses Cathepsin S (Homo sapiens, UniProt P25774). Put plainly: Inhibition of human cathepsin S expressed in Escherichia coli using Z-Val-Val-Arg-AMC as substrate by kinetic fluorescence assay.
The test system of assay [4] is Rattus norvegicus. Put plainly: Neuroprotective activity in Wistar rat assessed as protection against scopolamine-induced cognitive impairment at 1 to 3 mg/kg, sc administered prior to scopolamine induction measured after 24 hrs. The class given is functional, organism-based. In outline: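 Scopolamine 0.1 mg/kg s.c., with test compound given s.c. beforehand in ethanol/PEG400/water (20:30:50). Single step-through passive avoidance training: 2 min habituation in the lit compartment, then a 0.5 mA, 2 s footshock on entering the dark side. Latency to enter the dark compartment measured 24 h later; n=14–47/group.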

The target of assay [5] is T2, Calpain-1 catalytic subunit (Rattus norvegicus) (UniProt P97571).
T2 sequence (whole entry): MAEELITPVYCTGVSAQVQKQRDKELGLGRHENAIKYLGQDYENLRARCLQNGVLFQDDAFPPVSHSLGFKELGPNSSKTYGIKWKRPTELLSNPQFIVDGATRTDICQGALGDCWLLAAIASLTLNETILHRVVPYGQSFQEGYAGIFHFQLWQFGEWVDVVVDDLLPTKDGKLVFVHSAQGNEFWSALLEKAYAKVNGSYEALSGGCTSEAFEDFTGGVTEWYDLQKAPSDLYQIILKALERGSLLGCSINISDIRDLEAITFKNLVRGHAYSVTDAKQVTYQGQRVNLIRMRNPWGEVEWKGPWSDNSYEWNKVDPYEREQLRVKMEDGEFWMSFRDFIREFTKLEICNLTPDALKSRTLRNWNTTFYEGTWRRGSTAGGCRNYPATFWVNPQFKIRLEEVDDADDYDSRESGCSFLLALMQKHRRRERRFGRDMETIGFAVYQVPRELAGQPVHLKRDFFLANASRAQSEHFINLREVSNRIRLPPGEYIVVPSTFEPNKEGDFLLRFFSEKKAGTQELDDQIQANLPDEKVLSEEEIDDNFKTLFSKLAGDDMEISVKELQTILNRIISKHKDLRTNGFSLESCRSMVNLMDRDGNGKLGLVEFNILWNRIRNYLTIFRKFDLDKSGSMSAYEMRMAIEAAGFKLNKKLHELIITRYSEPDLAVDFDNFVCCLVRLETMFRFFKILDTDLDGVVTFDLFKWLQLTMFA
Put plainly: (§1) Inhibition of calpain-1 in rat hippocampal slices assessed as prevention of NMDA-induced spectrin cleavage preincubated for 30 mins followed by NMDA addition measured after 5 hrs by Western blot analysis. In a few lines: (§2)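 Organotypic rat hippocampal slice cultures kept 6–8 days in 2% serum medium; 30 min inhibitor pre-incubation, then 10 µM NMDA for 5 h at 34°C, 5% CO2. Slices lysed; 150/145 kDa spectrin breakdown products quantified by densitometric Western blot with anti-spectrin alpha chain antibody.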

The target in assay [6] is T3, Calpain-1 catalytic subunit (Rattus norvegicus, UniProt P97571).
T3 sequence (P97571 whole entry): T2 sequence (whole entry)
The description is as §1. In a few lines:
as §2

Assay [7] addresses T2, Calpain-1 catalytic subunit (Rattus norvegicus). Put plainly: Inhibition of calpain-1 in rat hippocampal slices assessed as prevention of amyloid beta(1-42) globulomer-induced synaptic deficits at 10 nM co-administered with amyloid beta(1-42) globulomer […] by Schaffer collateral analysis. The conditions noted are these: in the assay text read “after 1 day” for “after 1 hr”. In a few lines:
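Hippocampal slices from 9–10-day-old Wistar rats cultured 15–18 days; 82 nM Aβ1-42 globulomer added to medium 1 day before recording, with compound co-applied; vehicle-only group included. Slices moved to interface chamber perfused with aCSF ≥1 h before recording; input/output after Schaffer collateral stimulation; 2-way repeated-measures ANOVA, Holm-Sidak.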

In assay [8] the test system is Rattus norvegicus. Description: Neuroprotective activity in sc dosed Sprague-Dawley rat assessed as increase in microdialysate acetylcholine levels in medial prefrontal cortex measured every 20 mins by HPLC analysis. The class given is functional, organism-based. In a few lines:
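Male Sprague-Dawley rats (290–320 g) implanted with medial prefrontal cortex microdialysis probes. Perfusion with Ringer solution containing 1 µM neostigmine at 1.5 µL/min. Twenty-minute fractions collected, six before and six after 1, 3 or 10 mg/kg s.c. (ethanol/PEG400/water vehicle). Acetylcholine measured by HPLC with an enzyme reactor and electrochemical detection, expressed as % of baseline.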

Assay [9] deals with Rattus norvegicus. Description: Neuroprotective activity in Fisher rat assessed as effect on latency in rapid eye movement at 1 mg/kg administered via oral gavage measured for 8 hrs at the beginning of 12 hr light period by EEG analysis relative to control. The class given is functional. In a few lines: (§3)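 Male Fisher rats (250–330 g) fitted with frontal/occipital EEG electrodes under ketamine/pentobarbital. Dosed by gavage in Cremophor EL/Capmul PG8 (20:80) just before recording. EEG recorded for 8 h from the start of the light period, without food or water. Crossover design with alternate treatment one week later; each animal served as its own control. Results as % of vehicle.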

In assay [10] the test system is Rattus norvegicus. Description: Neuroprotective activity in Fisher rat assessed as effect on rapid eye movement time at 3 mg/kg administered via oral gavage measured after 8 hrs at the beginning of 12 hr light period by EEG analysis relative to control. The class given is functional. In a few lines: as §3
For assay [11], the system named is Rattus norvegicus. Description: Neuroprotective activity in Fisher rat assessed as effect on latency in rapid eye movement at 3 mg/kg administered via oral gavage measured for 8 hrs at the beginning of 12 hr light period by EEG analysis relative to control. The format is functional. In outline: as §3
Assay [12] relates to Rattus norvegicus. Description: Neuroprotective activity in Fisher rat assessed as effect on rapid eye movement time at 10 mg/kg administered via oral gavage measured after 8 hrs at the beginning of 12 hr light period by EEG analysis relative to control. The class given is functional. In a few lines: as §3
The subject of assay [13] is Rattus norvegicus. Description: Neuroprotective activity in Fisher rat assessed as effect on latency in rapid eye movement at 10 mg/kg administered via oral gavage measured for 8 hrs at the beginning of 12 hr light period by EEG analysis relative to control. The class given is functional. In a few lines: as §3
The target in assay [14] is T4, Calpain-1 catalytic subunit (Homo sapiens) (UniProt P07384).
T4 sequence (whole entry): T1 sequence (P07384 whole entry)
Description: Inhibition of human erythrocytes calpain-1 using Suc-Leu-Tyr-AMC as substrate in presence of up to 10 mM glutathione by kinetic fluorescence assay.

Assay [15] addresses T2, Calpain-1 catalytic subunit (Rattus norvegicus). Description: Inhibition of calpain-1 in rat hippocampal slices assessed as prevention of NMDA-induced tau cleavage preincubated for 30 mins followed by NMDA addition measured after 5 hrs by Western blot analysis. In outline:
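Same slice protocol: rat hippocampal organotypic cultures, 30 min inhibitor pre-incubation, 10 µM NMDA for 5 h at 34°C, 5% CO2; lysates probed by densitometric Western blot for the 17 kDa tau cleavage fragment using anti-Tau 1 antibody.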

Assay [16] has as its system Rattus norvegicus. Description: Neuroprotective activity in Fisher rat assessed as effect on rapid eye movement sleep pattern administered via oral gavage measured after 8 hrs at the beginning of 12 hr light period by EEG analysis. The class given is functional. In a few lines:
as §3

A short description of assay [17]: Selectivity ratio of Ki for human liver cathepsin B to Ki for human erythrocytes calpain-1.
Assay [18] is filed under the species Homo sapiens. Description: Selectivity ratio of Ki for recombinant human procathepsin K expressed in Escherichia coli to Ki for human erythrocytes calpain-1. In a few lines: (§4)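 Ki ratios from kinetic fluorescence assays. Cathepsins B (0.25 nM), L (1 nM), K (3 nM) and S (0.5 nM) in MES buffer at pH 6.0. All at room temperature; Ki by Cheng-Prusoff.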
Assay [19] can be described thus: Selectivity ratio of Ki for human liver cathepsin L to Ki for human erythrocytes calpain-1.
The species entered for assay [20] is Homo sapiens. Description: Selectivity ratio of Ki for recombinant human cathepsin S expressed in Escherichia coli to Ki for human erythrocytes calpain-1. In outline: as §4
The nature of assay [21]: Thiol reactivity using recombinant human full length 13C-labeled La antigen (100 to 324 residues) expressed in Escherichia coli BL21(DE3) by ALARM NMR.

Active and inactive are the calls of the source. No cut-off for these calls is given here.

Cathepsin S, sequence (P25774 whole entry): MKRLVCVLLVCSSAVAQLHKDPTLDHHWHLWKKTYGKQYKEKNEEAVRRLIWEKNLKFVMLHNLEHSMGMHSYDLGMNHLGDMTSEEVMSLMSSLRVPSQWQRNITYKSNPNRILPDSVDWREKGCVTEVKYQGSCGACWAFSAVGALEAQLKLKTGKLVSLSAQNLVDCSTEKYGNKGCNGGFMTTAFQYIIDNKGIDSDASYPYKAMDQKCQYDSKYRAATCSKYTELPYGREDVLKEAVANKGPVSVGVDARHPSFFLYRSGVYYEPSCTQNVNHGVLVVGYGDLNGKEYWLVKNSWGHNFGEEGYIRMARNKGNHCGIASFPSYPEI

As to `CCN(CC)Cc1ccc(/C=C/c2ncccc2C(=O)NC(Cc2ccccc2)C(=O)C(N)=O)cc1` (configuration not stated), the inhibition constant Ki in assay [1] was 204 nM; in [2], 109 nM; in [3], greater than 10000 nM.

For `NC(=O)C(=O)C(Cc1ccccc1)NC(=O)c1cccnc1N1CCN(c2ccccc2)CC1` (configuration not stated), the Ki in [1] is 491 nM; in [2] it was 250 nM; in assay [3] it was 7260 nM.

Turning to `NC(=O)C(=O)C(Cc1ccccc1)NC(=O)c1cccnc1-n1ccc(-c2ccc(F)cc2)n1` (configuration not stated), in [4], the result was Active. Further, in assay [2], the Ki turned out to be 34 nM. Also, the results for the fIC50 in assay [5] and in assay [15] were 41 nM and 46 nM, respectively. Further, the IC50 in assay [6] amounted to 591 nM. Moreover, the inhibition result in [7] and in assay [14] was “Active” in each case. Further, the Activity entry in [8] is “Dose-dependent effect”; in [9] it was 100%; in [10], 131%; in [11], 99%; in assay [12], 125%; in assay [13], 80%. For the same compound, in [16], the Activity result is “Dose-dependent effect”.

Turning to `NC(=O)C(=O)C(Cc1ccccc1)NC(=O)c1cccnc1-n1ccc(-c2cccc(C(F)(F)F)c2)n1` (configuration not stated), the inhibition constant (Ki) in assay [2] amounted to 40 nM. The “Ratio Ki” value was 17 in assay [17], 28 in assay [18], greater than 300 in [19] and greater than 500 in assay [20]. The fIC50 in [5] was 155 nM. In assay [6], the IC50 was 5180 nM. Besides, the inhibition result in assay [14] was “Active”. Further, the Thiol reactivity result in assay [21] was “Metabolite not detected”.

`NC(=O)C(=O)C(Cc1ccccc1)NC(=O)c1cccnc1-n1cc2ccccc2n1` (configuration not stated): in assay [2], the Ki turned out to be 46 nM. Besides, the “Ratio Ki” value amounted to 6 in assay [17], 6 in [18], 124 in assay [19] and 51 in [20]. In assay [5], the fIC50 is 288 nM. In assay [6], the IC50 worked out at 3200 nM. The inhibition entry in assay [14] is “Active”. Further, in assay [21], the Thiol reactivity result was “Metabolite not detected”.

Take `NC(=O)C(=O)C(Cc1ccccc1)NC(=O)c1cccnc1N1CCC(c2ccccc2)C1` (configuration not stated): the inhibitory constant (Ki) stood at 39 nM in assay [1], 125 nM in [2] and 1780 nM in assay [3].

With `NC(=O)C(=O)C(Cc1ccccc1)NC(=O)c1cccnc1-n1ccc(-c2ccccc2)n1` (configuration not stated), the inhibition constant (Ki) in assay [2] turned out to be 18 nM. Further, the fIC50 in assay [5] was 39 nM. Moreover, the IC50 in assay [6] is 971 nM. In [14], the inhibition result was “Active”.

In the case of `NC(=O)C(=O)C(Cc1ccccc1)NC(=O)c1ccccc1-n1ccc(-c2ccccc2)n1` (configuration not stated), the Ki in [2] was 43 nM. For the same compound, the “Ratio Ki” value in assay [17] turned out to be 7; in assay [18], 1; in assay [19], 38; in assay [20], 82. Moreover, in [14], the inhibition entry is “Active”. Further, the Thiol reactivity entry in assay [21] is “Metabolite not detected”.

On to `CCN(CC)Cc1ccc(-c2ccn(-c3ncccc3C(=O)NC(Cc3ccccc3)C(=O)C(N)=O)n2)cc1` (configuration not stated), for which the inhibition constant (Ki) in assay [2] turned out to be 100 nM. In addition, the “Ratio Ki” value in assay [17] was less than 1; in [18] it was less than 1; in assay [19], 3; in [20], 69. Besides, in [6], the IC50 was greater than 10000 nM. For the same compound, the inhibition result in [14] was “Active”. Further, in assay [21], the Thiol reactivity result is reported as “Metabolite not detected”.

With `NC(=O)C(=O)C(Cc1ccccc1)NC(=O)c1cccnc1-c1coc(-c2ccccc2)n1` (configuration not stated), the inhibitory constant (Ki) in assay [2] turned out to be 177 nM. In addition, the “Ratio Ki” value turned out to be 11 in [17], 20 in assay [18], 29 in assay [19] and 127 in assay [20]. Also, the inhibition entry in assay [14] was “Active”. The Thiol reactivity entry in assay [21] was “Metabolite not detected”.

These data come from ChEMBL document CHEMBL4038338 (J Med Chem, 2017).
